In ChEMBL document CHEMBL2311539, “3,6-Diamino-4-(2-halophenyl)-2-benzoylthieno[2,3-b]pyridine-5-carbonitriles are selective inhibitors of Plasmodium falciparum glycogen synthase kinase-3” (J Med Chem, 2013):

What was measured:
[1] = Inhibition of Plasmodium falciparum recombinant His6-tagged GSK-3 expressed in Escherichia coli using GS-1 peptide as substrate after 30 mins by scintillation counting analysis in presence of gamma-33P-ATP
Method in brief: (§1)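 His6-tagged recombinant GSK-3 expressed in E. coli (TOP10/pBAD-Thio-TOPO for P. falciparum and T. gondii, arabinose-induced; BL21(DE3)-pRARE2/pET15 for C. parvum, IPTG at 15 °C), Ni-NTA purified. Assayed with 40 μM GS-1 phosphopeptide, 15 μM γ-33P-ATP in pH 7.5 Tris buffer with MgCl2, EGTA, DTT, heparin, BSA; 30 min, 30 °C; P81 paper, phosphoric acid washes, scintillation counting. DMSO controls; dose-response IC50, triplicate points.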

[2] = Inhibition of Plasmodium falciparum recombinant GSK-3 by radiometric protein kinase assay; method in brief: as §1
[3] = molecular target: Mitogen-activated protein kinase 14 (Homo sapiens) (UniProt Q16539); experiment: Inhibition of P38alpha MAPK (unknown origin) at 10 uM
Method in brief: (§2)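 Dundee human kinase selectivity panel (77 kinases); test compound at 1 and 10 μM, percentage kinase inhibition recorded.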

[4] = molecular target: T1, Inhibitor of nuclear factor kappa-B kinase subunit epsilon (Homo sapiens) (UniProt Q14164); experiment: Inhibition of IKK-epsilon (unknown origin) at 10 uM; method in brief: as §2
T1 sequence (whole entry): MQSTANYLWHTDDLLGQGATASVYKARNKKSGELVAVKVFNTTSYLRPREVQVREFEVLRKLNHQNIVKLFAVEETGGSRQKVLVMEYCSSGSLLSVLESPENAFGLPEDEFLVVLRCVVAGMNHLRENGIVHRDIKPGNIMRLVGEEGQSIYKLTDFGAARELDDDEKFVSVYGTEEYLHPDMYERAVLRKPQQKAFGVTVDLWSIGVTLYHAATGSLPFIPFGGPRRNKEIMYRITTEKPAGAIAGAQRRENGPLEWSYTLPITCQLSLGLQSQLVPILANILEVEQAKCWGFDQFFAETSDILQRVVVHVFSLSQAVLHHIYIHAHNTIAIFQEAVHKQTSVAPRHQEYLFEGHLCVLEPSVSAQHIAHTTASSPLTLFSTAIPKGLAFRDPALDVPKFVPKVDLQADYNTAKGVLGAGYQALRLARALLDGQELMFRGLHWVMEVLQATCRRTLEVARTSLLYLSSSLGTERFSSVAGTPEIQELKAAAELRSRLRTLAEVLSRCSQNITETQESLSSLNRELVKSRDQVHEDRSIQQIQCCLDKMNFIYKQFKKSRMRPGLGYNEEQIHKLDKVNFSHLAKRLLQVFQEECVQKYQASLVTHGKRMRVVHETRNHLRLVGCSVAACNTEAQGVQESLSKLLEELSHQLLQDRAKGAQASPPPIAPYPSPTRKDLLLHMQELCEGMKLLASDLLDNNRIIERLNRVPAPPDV

[5] = molecular target: MAP kinase-activated protein kinase 2 (Homo sapiens) (UniProt P49137); experiment: Inhibition of MAPKAP-K2 (unknown origin) at 10 uM; method in brief: as §2
[6] = Inhibition of Cryptosporidium parvum recombinant His6-tagged GSK-3 expressed in Escherichia coli using GS-1 peptide as substrate after 30 mins by scintillation counting analysis in presence of gamma-33P-ATP; method in brief: as §1
Plasmodium falciparum [7] = experiment: Antiplasmodial activity against Plasmodium falciparum after 72 hrs by luciferase reporter gene assay; type: functional, organism-based; conditions: 48 h, in the assay text read “48 hrs” for “72 hrs”
Method in brief: (§3)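 NF54:LUC P. falciparum erythrocytic stages (luciferase under hrp2 promoter) at 3% parasitemia, 25% hematocrit; compounds in RPMI-1640 with 1% DMSO, triplicate wells; untreated, DMSO-only and non-luciferase NF54 blank wells. […] Bright-Glo lysis, luminescence read.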

[8] = Inhibition of Plasmodium knowlesi recombinant His6-tagged GSK-3 expressed in Escherichia coli using GS-1 peptide as substrate after 30 mins by scintillation counting analysis in presence of gamma-33P-ATP
Method in brief: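 P. knowlesi GSK3 gene in pBAD-Thio-TOPO, expressed in E. coli TOP10 (ampicillin, 37 °C, 0.02% arabinose for 4 h), Ni-NTA purified. Radiometric assay: 40 μM GS-1 peptide in buffer A pH 7.5 (MgCl2, EGTA, DTT, heparin, BSA) with 15 μM γ-33P-ATP, 30 min at 30 °C. P81 filter binding, scintillation counting. IC50 from triplicate dose-response curves.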

[9] = molecular target: RAC-alpha serine/threonine-protein kinase (Homo sapiens) (UniProt P31749); experiment: Inhibition of PKB alpha (unknown origin) at 10 uM; method in brief: as §2
[10] = molecular target: Serine/threonine-protein kinase PAK 4 (Homo sapiens) (UniProt O96013); experiment: Inhibition of PAK4 (unknown origin) at 10 uM; method in brief: as §2
[11] = molecular target: Insulin receptor (Homo sapiens) (UniProt P06213); experiment: Inhibition of IR-HIS (unknown origin) at 10 uM; method in brief: as §2
[12] = Inhibition of Trypanosoma cruzi GSK-3
[13] = molecular target: Tyrosine-protein kinase BTK (Homo sapiens) (UniProt Q06187); experiment: Inhibition of BTK (unknown origin) at 10 uM; method in brief: as §2
[14] = Inhibition of Leishmania donovani GSK-3
[15] = molecular target: T2, Mitogen-activated protein kinase 15 (Homo sapiens) (UniProt Q8TD08); experiment: Inhibition of ERK8 (unknown origin) at 10 uM; method in brief: as §2
T2 sequence (whole entry): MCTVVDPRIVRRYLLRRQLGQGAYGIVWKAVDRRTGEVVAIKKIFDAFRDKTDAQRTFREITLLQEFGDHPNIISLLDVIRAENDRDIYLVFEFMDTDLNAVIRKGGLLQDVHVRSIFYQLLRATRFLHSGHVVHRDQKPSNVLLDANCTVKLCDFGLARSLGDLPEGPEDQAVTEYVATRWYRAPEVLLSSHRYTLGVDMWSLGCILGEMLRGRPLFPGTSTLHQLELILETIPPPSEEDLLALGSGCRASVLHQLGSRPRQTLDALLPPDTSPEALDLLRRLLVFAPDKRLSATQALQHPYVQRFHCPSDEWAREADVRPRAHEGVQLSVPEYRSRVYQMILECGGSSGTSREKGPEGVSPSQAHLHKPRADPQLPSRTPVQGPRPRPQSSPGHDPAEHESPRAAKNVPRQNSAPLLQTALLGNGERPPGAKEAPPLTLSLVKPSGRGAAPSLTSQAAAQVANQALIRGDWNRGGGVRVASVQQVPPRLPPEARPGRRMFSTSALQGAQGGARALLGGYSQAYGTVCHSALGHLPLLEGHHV

Plasmodium falciparum [16] = experiment: Antiplasmodial activity against Plasmodium falciparum at 15 uM after 72 hrs by luciferase reporter gene assay; type: functional; method in brief: as §3

Chain of Insulin receptor (Homo sapiens) (P06213 28-758 limits assumed): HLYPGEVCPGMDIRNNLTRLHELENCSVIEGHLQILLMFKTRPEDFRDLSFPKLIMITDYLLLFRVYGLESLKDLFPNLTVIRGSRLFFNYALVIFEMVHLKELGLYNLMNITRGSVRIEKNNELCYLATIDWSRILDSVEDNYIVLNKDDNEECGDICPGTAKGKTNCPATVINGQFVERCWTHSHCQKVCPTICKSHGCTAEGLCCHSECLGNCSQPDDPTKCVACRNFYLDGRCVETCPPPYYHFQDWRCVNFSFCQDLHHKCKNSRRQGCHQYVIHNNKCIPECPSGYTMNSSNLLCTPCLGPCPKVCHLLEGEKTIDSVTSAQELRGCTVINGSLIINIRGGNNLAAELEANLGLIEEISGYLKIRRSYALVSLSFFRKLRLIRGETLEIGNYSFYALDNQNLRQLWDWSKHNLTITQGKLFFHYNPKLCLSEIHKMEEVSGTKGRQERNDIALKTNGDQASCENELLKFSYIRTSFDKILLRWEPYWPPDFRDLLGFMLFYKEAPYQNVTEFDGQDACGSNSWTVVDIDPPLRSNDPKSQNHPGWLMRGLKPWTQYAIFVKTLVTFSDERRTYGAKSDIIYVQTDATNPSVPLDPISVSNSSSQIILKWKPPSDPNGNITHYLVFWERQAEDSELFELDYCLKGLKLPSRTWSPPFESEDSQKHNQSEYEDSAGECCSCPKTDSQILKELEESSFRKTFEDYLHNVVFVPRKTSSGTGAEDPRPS
Chain of Insulin receptor (Homo sapiens) (P06213 763-1382 limits assumed): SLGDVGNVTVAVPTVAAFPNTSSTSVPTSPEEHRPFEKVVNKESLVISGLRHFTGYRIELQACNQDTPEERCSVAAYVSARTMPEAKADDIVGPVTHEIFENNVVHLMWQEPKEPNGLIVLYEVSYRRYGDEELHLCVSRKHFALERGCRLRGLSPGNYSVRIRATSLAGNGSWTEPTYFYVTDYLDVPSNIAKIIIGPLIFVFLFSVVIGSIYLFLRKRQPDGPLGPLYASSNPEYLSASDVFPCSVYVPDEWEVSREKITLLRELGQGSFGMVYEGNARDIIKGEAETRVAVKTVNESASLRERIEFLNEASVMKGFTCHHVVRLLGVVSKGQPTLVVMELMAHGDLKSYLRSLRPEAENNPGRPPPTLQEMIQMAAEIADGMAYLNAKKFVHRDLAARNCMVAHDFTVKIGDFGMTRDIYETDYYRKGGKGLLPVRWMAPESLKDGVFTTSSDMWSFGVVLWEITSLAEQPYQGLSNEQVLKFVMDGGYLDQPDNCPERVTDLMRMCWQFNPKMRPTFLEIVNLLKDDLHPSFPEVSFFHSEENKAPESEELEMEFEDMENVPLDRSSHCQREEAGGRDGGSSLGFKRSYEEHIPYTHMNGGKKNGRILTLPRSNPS
Chain of Mitogen-activated protein kinase 14 (Homo sapiens) (Q16539 whole entry): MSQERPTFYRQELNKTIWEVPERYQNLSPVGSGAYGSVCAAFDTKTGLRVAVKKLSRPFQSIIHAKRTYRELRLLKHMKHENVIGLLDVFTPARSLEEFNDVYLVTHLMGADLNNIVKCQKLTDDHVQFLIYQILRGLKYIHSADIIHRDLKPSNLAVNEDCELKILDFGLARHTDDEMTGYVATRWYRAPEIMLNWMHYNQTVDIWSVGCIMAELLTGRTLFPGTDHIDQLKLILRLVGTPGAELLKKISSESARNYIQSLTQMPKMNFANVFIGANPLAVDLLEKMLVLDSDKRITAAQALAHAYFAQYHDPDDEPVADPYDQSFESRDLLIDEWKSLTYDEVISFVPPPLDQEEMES
Chain of RAC-alpha serine/threonine-protein kinase (Homo sapiens) (P31749 whole entry): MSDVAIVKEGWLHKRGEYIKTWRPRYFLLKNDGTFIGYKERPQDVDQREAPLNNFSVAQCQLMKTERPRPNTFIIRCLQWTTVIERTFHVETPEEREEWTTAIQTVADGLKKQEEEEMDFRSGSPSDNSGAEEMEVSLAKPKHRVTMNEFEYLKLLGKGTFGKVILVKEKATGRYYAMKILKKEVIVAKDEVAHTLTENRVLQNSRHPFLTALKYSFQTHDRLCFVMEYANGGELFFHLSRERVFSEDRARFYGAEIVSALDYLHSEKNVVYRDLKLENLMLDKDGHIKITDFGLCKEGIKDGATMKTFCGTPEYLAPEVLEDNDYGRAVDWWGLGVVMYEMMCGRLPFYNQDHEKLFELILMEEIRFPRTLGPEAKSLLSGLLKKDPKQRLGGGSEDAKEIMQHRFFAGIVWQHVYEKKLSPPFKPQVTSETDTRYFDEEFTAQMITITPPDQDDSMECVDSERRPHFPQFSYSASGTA
Chain of Tyrosine-protein kinase BTK (Homo sapiens) (Q06187 whole entry): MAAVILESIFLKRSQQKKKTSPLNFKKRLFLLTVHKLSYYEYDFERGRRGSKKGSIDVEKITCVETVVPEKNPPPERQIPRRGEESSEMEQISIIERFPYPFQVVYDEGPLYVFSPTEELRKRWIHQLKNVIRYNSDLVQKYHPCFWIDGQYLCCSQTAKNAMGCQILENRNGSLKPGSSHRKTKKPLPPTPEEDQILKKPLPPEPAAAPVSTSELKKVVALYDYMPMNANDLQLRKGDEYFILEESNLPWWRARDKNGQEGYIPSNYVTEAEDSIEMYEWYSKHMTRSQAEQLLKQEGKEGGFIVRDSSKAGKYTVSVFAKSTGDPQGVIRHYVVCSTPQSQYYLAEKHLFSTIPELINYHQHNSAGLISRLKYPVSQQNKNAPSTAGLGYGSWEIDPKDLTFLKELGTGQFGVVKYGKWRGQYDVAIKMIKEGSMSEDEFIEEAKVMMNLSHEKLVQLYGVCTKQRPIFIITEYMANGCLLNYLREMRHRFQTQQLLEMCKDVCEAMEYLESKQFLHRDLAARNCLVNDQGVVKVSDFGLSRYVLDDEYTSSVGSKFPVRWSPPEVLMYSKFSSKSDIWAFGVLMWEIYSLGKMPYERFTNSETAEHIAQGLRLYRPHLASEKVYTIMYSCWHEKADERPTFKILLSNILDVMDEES
Chain of MAP kinase-activated protein kinase 2 (Homo sapiens) (P49137 whole entry, looked up): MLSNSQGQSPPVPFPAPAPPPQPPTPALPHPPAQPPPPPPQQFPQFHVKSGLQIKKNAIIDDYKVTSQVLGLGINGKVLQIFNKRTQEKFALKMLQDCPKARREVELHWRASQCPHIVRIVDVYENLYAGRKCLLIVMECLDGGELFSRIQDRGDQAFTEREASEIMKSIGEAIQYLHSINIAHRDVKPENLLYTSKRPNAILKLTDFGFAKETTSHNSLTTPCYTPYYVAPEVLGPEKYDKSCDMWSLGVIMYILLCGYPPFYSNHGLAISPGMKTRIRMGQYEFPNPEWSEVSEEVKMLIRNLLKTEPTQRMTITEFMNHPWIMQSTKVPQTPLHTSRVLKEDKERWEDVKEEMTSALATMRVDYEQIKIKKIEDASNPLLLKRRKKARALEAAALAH
Chain of Serine/threonine-protein kinase PAK 4 (Homo sapiens) (O96013 whole entry, looked up): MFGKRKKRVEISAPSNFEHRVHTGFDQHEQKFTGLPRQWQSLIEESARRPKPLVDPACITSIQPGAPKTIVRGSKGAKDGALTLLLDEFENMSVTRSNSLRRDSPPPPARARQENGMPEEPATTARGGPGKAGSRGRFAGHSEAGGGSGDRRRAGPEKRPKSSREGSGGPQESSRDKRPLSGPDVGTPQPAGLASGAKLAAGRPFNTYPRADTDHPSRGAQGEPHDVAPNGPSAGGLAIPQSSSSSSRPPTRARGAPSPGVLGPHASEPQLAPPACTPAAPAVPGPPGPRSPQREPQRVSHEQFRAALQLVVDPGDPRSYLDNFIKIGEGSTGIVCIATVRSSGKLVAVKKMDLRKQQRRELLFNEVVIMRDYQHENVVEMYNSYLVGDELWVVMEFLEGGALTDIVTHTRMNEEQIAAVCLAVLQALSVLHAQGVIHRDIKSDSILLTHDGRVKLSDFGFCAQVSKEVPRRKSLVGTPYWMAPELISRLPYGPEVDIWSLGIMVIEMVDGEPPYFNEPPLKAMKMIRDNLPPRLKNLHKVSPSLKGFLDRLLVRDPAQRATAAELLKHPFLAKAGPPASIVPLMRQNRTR

In the case of `N#Cc1c(N)nc2sc(C(=O)c3cccc(Cl)c3)c(N)c2c1-c1ccccc1Cl`, the IC50 [1] is reported as 480 nM, the IC50 [2] is reported as 480 nM and the inhibition [3] is reported as > 50%. For the same molecule, the inhibition [4] was > 50%, the inhibition [5] was > 50% and the IC50 [6] was > 100 µM. For the same molecule, the EC50 (Plasmodium falciparum [7]) was 5.5 µM, the IC50 [8] was 2450 nM and the inhibition [9] was > 80%. For the same molecule, the inhibition [10] was > 50%, the inhibition [11] was > 50% and the IC50 [12] was > 100 µM. The inhibition [13] was > 50%, the IC50 [14] was 72 µM and the inhibition [15] was > 50%. The inhibition at 15 µM (Plasmodium falciparum [16]) was 100%.
